SMILES strings stand for the structures.

The nature of series [1]: Apparent permeability from apical to basolateral side of human Caco2 cells at 2 uM after 60 to 120 mins. The settings on record: Caco-2. It is filed as ADME, cell-based. The gist of the method: (§1)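 Monolayers on collagen-coated polycarbonate Transwells (0.4 μm pores), seeded at 60,000 cells/cm². Caco-2 were used at 21-28 days (TEER > 450 Ω·cm²); BCRP-MDCK at 7-11 days (TEER > 1200 Ω·cm²), stably expressing human ABCG2 R482 under neomycin selection. Rosuvastatin 2 μM in HBSSg pH 7.4 was dosed apically or basolaterally at 37°C. Samples were taken at 60 and 120 min for LC-MS/MS. Papp was determined; ER = Papp B-to-A / Papp A-to-B; triplicate.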
In general terms: Passage across Caco-2 layers is used to estimate intestinal permeability.

Series [2] can be described thus: Apparent permeability from basolateral to apical side of human Caco2 cells at 2 uM after 60 to 120 mins. In kind it is ADME, cell-based. The conditions noted are these: Caco-2. The method in brief:
as §1

A short description of series [3]: Efflux ratio of apparent permeability from basolateral to apical over apical to basolateral side of human Caco2 cells at 2 uM after 60 to 120 mins. In kind it is ADME, cell-based. The settings on record: Caco-2. The method in brief:
as §1

The nature of series [4]: Apparent permeability from apical to basolateral side of MDCK cells at 2 uM after 60 to 120 mins. It is filed as ADME, cell-based, Canis lupus familiaris. The conditions noted are these: dog. The gist of the method:
as §1

Series [5] is described as follows: Apparent permeability from basolateral to apical side of MDCK cells at 2 uM after 60 to 120 mins. It is filed as ADME, cell-based, Canis lupus familiaris. The conditions noted are these: dog. The gist of the method: as §1
The nature of series [6]: Efflux ratio of apparent permeability from basolateral to apical over apical to basolateral side of MDCK cells at 2 uM after 60 to 120 mins. It is filed as ADME, cell-based, Canis lupus familiaris. The conditions noted are these: dog. The gist of the method:
as §1

Series [7] concerns BCRP. The series is described as follows: Apparent permeability from apical to basolateral side of MDCK cells overexpressing BCRP at 2 uM after 60 to 120 mins. It is filed as ADME, cell-based, Canis lupus familiaris. The conditions noted are these: dog. The method in brief: as §1
In series [8] the test system is BCRP. The series is described as follows: Apparent permeability from basolateral to apical side of MDCK cells overexpressing BCRP at 2 uM after 60 to 120 mins. It is filed as ADME, cell-based, Canis lupus familiaris. The conditions noted are these: dog. The gist of the method:
as §1

In series [9] the test system is BCRP. The series is described as follows: Efflux ratio of apparent permeability from basolateral to apical over apical to basolateral side of MDCK cells overexpressing BCRP at 2 uM after 60 to 120 mins. The conditions noted are these: dog. In kind it is ADME, cell-based, Canis lupus familiaris. The gist of the method:
as §1

A short description of series [10]: Cmax in healthy human at 20 mg, po. The conditions noted are these: in vivo.
Series [11] can be described thus: Cellular uptake in human Caco2 cells after 30 mins by Michaelis-Menten equation analysis. In kind it is ADME, cell-based, Caco-2. The gist of the method: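 Caco-2 monolayers (21-28 days). Rosuvastatin at various concentrations was dosed basolaterally in HBSSg pH 7.4 and incubated 30 min at 37°C. Apical samples and ice-cold-washed, acetonitrile-lysed cells were analysed by LC-MS/MS. Total uptake was fitted by nonlinear regression to saturable plus nonsaturable components to give Km; mean ± S.D., n = 3.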

The nature of series [12]: Oral bioavailability in human at 40 mg. It is filed as ADME, organism-based. The settings on record: in vivo.
For the next series, the system named is Homo sapiens. The experiment in a line: Total clearance in human at 40 mg, po. In kind it is ADME, organism-based. The settings on record: in vivo.
Series [13] is described as follows: Partition coefficient, pKa of the compound. The settings on record: octanol/water. In kind it is physicochemical.
A short description of series [14]: Activity at OSTalpha/OSTbeta in human Caco2 cells assessed as drug transport from basolateral to apical side at 2 uM in presence of chenodoxycholate relative to control. It is filed as ADME, cell-based. The conditions noted are these: caco-2, 2 µM.
Series [15] is described as follows: Activity at OSTalpha/OSTbeta in human Caco2 cells assessed as drug transport from basolateral to apical side at 2 uM in presence of lithocholate acid relative to control. It is filed as ADME, cell-based. The conditions noted are these: caco-2, 2 µM.
The nature of series [16]: Activity at OSTalpha/OSTbeta in human Caco2 cells assessed as drug transport from basolateral to apical side at 2 uM in presence of taurocholate relative to control. It is filed as ADME, cell-based. The conditions noted are these: caco-2, 2 µM.
A short description of series [17]: Activity at OSTalpha/OSTbeta in human Caco2 cells assessed as drug transport from basolateral to apical side at 2 uM in presence of taurolithocholate relative to control. It is filed as ADME, cell-based. The settings on record: caco-2, 2 µM.
The nature of series [18]: Activity at OSTalpha/OSTbeta in human Caco2 cells assessed as drug transport from basolateral to apical side at 2 uM in presence of dehydroepiandrosterone sulfate relative to control. It is filed as ADME, cell-based. The settings on record: caco-2, 2 µM.
Series [19] can be described thus: Activity at OSTalpha/OSTbeta in human Caco2 cells assessed as drug transport from basolateral to apical side at 2 uM in presence of digoxin relative to control. In kind it is ADME, cell-based. The settings on record: caco-2, 2 µM.
Series [20] is described as follows: Activity at OSTalpha/OSTbeta in human Caco2 cells assessed as drug transport from basolateral to apical side at 2 uM in presence of estrone 3-sulfate relative to control. It is filed as ADME, cell-based. The conditions noted are these: caco-2, 2 µM.
Series [21] is described as follows: Activity at OSTalpha/OSTbeta in human Caco2 cells assessed as drug transport from basolateral to apical side at 2 uM in presence of spironolactone relative to control. It is filed as ADME, cell-based. The conditions noted are these: caco-2, 2 µM.
A short description of series [22]: Activity at OSTalpha/OSTbeta in human Caco2 cells assessed as drug transport from basolateral to apical side at 2 uM in presence of bromosulfophthalein relative to control. It is filed as ADME, cell-based. The conditions noted are these: caco-2, 2 µM.
Series [23] can be described thus: Activity at OSTalpha/OSTbeta in human Caco2 cells assessed as drug transport from basolateral to apical side at 2 uM in presence of indomethacin relative to control. The conditions noted are these: caco-2, 2 µM. It is filed as ADME, cell-based.
Series [24] can be described thus: Activity at OSTalpha/OSTbeta in human Caco2 cells assessed as drug transport from basolateral to apical side at 2 uM in presence of probenecid relative to control. In kind it is ADME, cell-based. The settings on record: caco-2, 2 µM.
Series [25] is described as follows: Activity at OSTalpha/OSTbeta in human Caco2 cells assessed as drug transport from basolateral to apical side at 2 uM in presence of rifamycin relative to control. It is filed as ADME, cell-based. The conditions noted are these: caco-2, 2 µM.
Series [26] can be described thus: Activity at OSTalpha/OSTbeta in human Caco2 cells assessed as drug transport from apical to basolateral side at 50 uM in presence of 10 uM taurolithocholate relative to control. It is filed as ADME, cell-based. The settings on record: caco-2, 50 µM. The gist of the method: (§2)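 Caco-2 monolayers (21-28 days, TEER > 450 Ω·cm²). Rosuvastatin 50 μM was dosed apically with 10 μM atenolol as a low-permeability marker, in HBSSg/MES at pH 5.5. Basolateral buffer was HBSSg/HEPES pH 7.4, with or without tauroolithocholate (10, 50 or 100 μM). Incubated at 37°C. Basolateral samples were taken at 15, 30 and 60 min and measured by LC-MS/MS. Efflux was normalised to BCA protein and expressed as % control; triplicate.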

A short description of series [27]: Activity at OSTalpha/OSTbeta in human Caco2 cells assessed as drug transport from apical to basolateral side at 50 uM in presence of 50 uM taurolithocholate relative to control. It is filed as ADME, cell-based. The settings on record: caco-2, 50 µM. The gist of the method: as §2
Series [28] in a line: Activity at OSTalpha/OSTbeta in human Caco2 cells assessed as drug transport from apical to basolateral side at 50 uM in presence of 100 uM taurolithocholate relative to control. It is filed as ADME, cell-based. The conditions noted are these: caco-2, 50 µM. The method in brief:
as §2

What is called Papp A→B is the apparent permeability from the apical to the basolateral side of a cell layer. As a reminder, the Papp B→A is how fast a substance crosses the layer from the basolateral side. As a reminder, the efflux ratio is a quotient of directional permeabilities that is used to spot active efflux. As to `COc1cc2nc(N3CCN(C(=O)c4ccco4)CC3)nc(N)c2cc1OC` [PRAZOSIN], the apparent permeability from apical to basolateral (Papp A→B) at 2 µM in [1] is 3.92 ×10⁻⁶ cm/s; in series [4] it was 4.32 ×10⁻⁶ cm/s; in the series on BCRP [7], 1.31 ×10⁻⁶ cm/s. Further, the apparent permeability from basolateral to apical (Papp B→A) at 2 µM worked out at 41.1 ×10⁻⁶ cm/s in [2], 13.6 ×10⁻⁶ cm/s in series [5] and 45.1 ×10⁻⁶ cm/s in the series on BCRP [8]. The efflux ratio at 2 µM in series [3] came out at 10.5; in series [6] it was 3.1; in the series with BCRP [9], 34.5.

The term Cmax denotes the highest concentration seen after dosing. One may read the Km as the concentration of substrate that gives half-maximal velocity. Broadly, the bioavailability is dose-corrected exposure relative to a reference, in per cent. High values mean good availability, low ones poor availability. In general, pKa refers to the negative logarithm of the acid dissociation constant. Low values mean a group that gives up its proton readily, high ones a group that holds its proton tightly. As for `CC(C)c1nc(N(C)S(C)(=O)=O)nc(-c2ccc(F)cc2)c1/C=C/[C@@H](O)C[C@@H](O)CC(=O)[O-].CC(C)c1nc(N(C)S(C)(=O)=O)nc(-c2ccc(F)cc2)c1/C=C/[C@@H](O)C[C@@H](O)CC(=O)[O-].[Ca+2]` [ROSUVASTATIN CALCIUM], the maximum concentration (Cmax) in series [10] was 6 nM. The molecule further gave a Kd in series [11] (caco-2) of 0.9985 µL/min/mg. Moreover, the Michaelis-Menten constant (Km) at 0.5 h in series [11] (human, Caco-2 cells) is 4.21 µM. This molecule registered a Jmax in [11] (human, caco-2, 0.5 h) of 24.64 pmol/min/mg. Besides, the bioavailability in [12] stood at 20%. In the series on Homo sapiens, this molecule yielded a CL of 70%. In addition, the Papp A→B at 2 µM in [1] worked out at 0.25 ×10⁻⁶ cm/s; in series [4] it was 0.43 ×10⁻⁶ cm/s; in the series on BCRP [7] it was 0.28 ×10⁻⁶ cm/s. Also, the basolateral-to-apical permeability (Papp B→A) at 2 µM in series [2] was 20.7 ×10⁻⁶ cm/s; in [5] it was 0.49 ×10⁻⁶ cm/s; in the series with BCRP [8], 1.63 ×10⁻⁶ cm/s. In addition, the efflux ratio at 2 µM in [3] worked out at 83.2; in series [6], 1.1; with BCRP [9] it was 5.8. In [13], this molecule had a pKa of 4.2. In addition, the Drug transport is on record as 27.9% in series [14]; 42.6% in series [15]; 29.1% in series [16]; 30.1% in series [17]; 38.1% in series [18]; 43.9% in [19]. Besides, the Drug transport in series [20] is recorded as 28.7%; in series [21] it was 35.1%; in [22], 23.5%; in series [23] it was 32.7%; in series [24], 73.8%; in series [25] it was 21.4%. In addition, the Drug transport was 338% in [26], 436% in series [27] and 359% in [28].
